Laboratory results as given in ChEMBL document CHEMBL4422614 (Eur J Med Chem, 2019).
Values belong to the molecule of their own block, whether it stands above or below them. Calls of active or inactive are those of the source. No cut-off for these calls is given here.

Key:
[1] = Nephrotoxicity in C57BL/6 mouse assessed as tissue damage up to 2000 mg/kg, ig after 14 days by microscopic analysis; type: toxicity, organism-based; details: in vivo, po, 336 h
Outline: (§1)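 Mice given a single intragastric dose of test compound at various dosages, then observed for 14 days for death and abnormal behaviour. On day 14, animals were sacrificed and heart, liver, lungs and kidneys examined.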

Mus musculus [2] = test: (§2) Neuroprotection in amyloid beta (25 to 35 residues) induced C57BL/6J mouse model of Alzheimer's disease assessed as reduction in ratio of apoptotic neuron in DG hippocampus region at 30 mg/kg/day, ig administered for 26 consecutive days by hematoxylin and eosin staining-based light microscopic analysis (reference value: 55.8 +/- 7.2%); type: ADME, organism-based; design: scale not given: the % may be the effect or the level left; details: in vivo, po
Outline: (§3)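 Hippocampal CA1, CA3 and DG neurons were stained with H&E after the Aβ25-35 ICV model and 26-day intragastric dosing. Denatured cell index = denatured cells/total cells, n = 5. Values are mean ± SD, two-way ANOVA versus model.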

Mus musculus [3] = test: (§4) Neuroprotection in C57BL/6J mouse model of amyloid beta (25 to 35 residues) induced Alzheimer's disease assessed as reduction in ratio of apoptotic neuron in CA1 hippocampus region at 30 mg/kg/day, ig administered for 26 consecutive days by hematoxylin and eosin staining-based light microscopic analysis (reference value: 40.6 +/- 12.5%); type: ADME, organism-based; design: scale not given: the % may be the effect or the level left; details: in vivo, po; outline: as §3
[4] = Drug metabolism in Sprague-Dawley rat liver microsomes assessed as metabolic rate up to 180 mins in presence of NADPH by UV-based LC-MS/MS analysis; type: ADME, Microsome; details: 3 h
Mus musculus [5] = test: Cognition enhancement activity in amyloid beta (25 to 35 residues) induced C57BL/6J mouse model of Alzheimer's disease assessed as swimming time in effective region at 30 mg/kg/day, ig administered for 26 consecutive days by Morris water maze test (4.3 +/- 1.3 sec); type: functional
Outline: (§5)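 Mice were randomized into 7 groups. All except sham got an ICV injection of Aβ25-35 (3 nmol); sham got the same volume of saline ICV. Dosing was intragastric daily for 26 days, with 0.5% CMC-Na as vehicle for sham and model. Body weight, diarrhea and emesis-like behavior were monitored.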

[6] = Metal chelating activity assessed as inhibition of Cu(II)/ascorbate-induced ROS production by measuring […] level at 10 uM by fluorescence assay
Outline: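 A Cu-ascorbate redox system in PBS (pH 7.4) at 37 °C, with Cu(II) 5 µM, ascorbate 150 µM and coumarin-3-carboxylic acid 50 µM as the hydroxyl radical trap. Compound was pre-incubated 10 min before ascorbate was added. Fluorescence of 7-hydroxy-CCA (ex 395, em 450 nm) was read every 30 s for 15 min.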

[7] = Metal chelating activity of the compound assessed as formation of ferric-compound complex at 50 uM after 30 mins by UV-vis spectrophotometric analysis
Outline: (§6)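 UV-vis absorption spectra of compound (50 µM) were recorded in HEPES buffer alone and with 50 µM CuSO4, ZnCl2, FeSO4 or FeCl3, and spectral changes were assessed.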

[8] = Cardiotoxicity in C57BL/6 mouse assessed as abnormal changes up to 2000 mg/kg, ig after 14 days by microscopic analysis; type: toxicity, organism-based; details: in vivo, po, 336 h; outline: as §1
[9] = molecular target: 3',5'-cyclic-AMP phosphodiesterase 4D (Homo sapiens, UniProt Q08499); test: Inhibition of human PDE4D2 (86 to 413 residues) catalytic domain using [3H]-cAMP as substrate after 15 mins by liquid scintillation counting method
Mus musculus [10] = test: as §2, with “CA3” for “DG”, “80.2” for “55.8”, “8.6%)” for “7.2%)”; type: ADME, organism-based; design: scale not given: the % may be the effect or the level left; details: in vivo, po; outline: as §3
[11] = Metal chelating activity assessed as inhibition of Cu(II)-induced amyloid beta (1 to 42 residues) aggregation at 25 uM after 24 hrs by TEM assay
Outline: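 Samples were prepared as for the ThT assay. 10 µL aliquots were applied to carbon-coated copper grids for 2 min, then stained with 3% phosphotungstic acid for 2 min and imaged by transmission electron microscopy.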

[12] = Hepatotoxicity in C57BL/6 mouse assessed as tissue damage up to 2000 mg/kg, ig after 14 days by microscopic analysis; type: toxicity, organism-based; details: in vivo, po, 336 h; outline: as §1
[13] = Acute Toxicity in C57BL/6 mouse lung assessed as tissue damage up to 2000 mg/kg, ig after 14 days by microscopic analysis; type: organism-based; details: in vivo, po, 336 h; outline: as §1
[14] = Cardiotoxicity in C57BL/6 mouse assessed as tissue damage up to 2000 mg/kg, ig after 14 days by microscopic analysis; type: toxicity, organism-based; details: in vivo, po, 336 h; outline: as §1
[15] = Acute Toxicity in C57BL/6 mouse assessed as abnormal behavior up to 2000 mg/kg, ig measured over 14 days; type: organism-based; details: in vivo, po, 336 h; outline: as §1
Mus musculus [16] = test: Cognition enhancement activity in amyloid beta (25 to 35 residues) induced C57BL/6J mouse model of Alzheimer's disease assessed as swimming path length in virtual platform at 30 mg/kg/day, ig administered for 26 consecutive days by Morris water maze test (10.2 +/- 3.2 cm); type: functional; outline: as §5
SH-SY5Y [17] = test: Antioxidant activity in human SH-SY5Y cells assessed as inhibition of t-BuOOH-induced intracellular oxidative stress by measuring ROS level preincubated for 24 hrs followed by t-BuOOH addition and measured after 30 mins by DCFH-DA dye-based fluorescence assay; type: functional, cell-based
[18] = Nephrotoxicity in C57BL/6 mouse assessed as abnormal changes up to 2000 mg/kg, ig after 14 days by microscopic analysis; type: toxicity, organism-based; details: in vivo, po, 336 h; outline: as §1
[19] = Acute Toxicity in C57BL/6 mouse assessed as mouse mortality up to 2000 mg/kg, ig measured over 14 days; type: organism-based; details: in vivo, po, 336 h; outline: as §1
Mus musculus [20] = test: Cognition enhancement activity in amyloid beta (25 to 35 residues) induced C57BL/6J mouse model of Alzheimer's disease assessed as swimming speed at 30 mg/kg/day, ig administered for 26 consecutive days by Morris water maze test (reference value: 15.6 +/- 2.4 cm/sec); type: functional; outline: as §5
SH-SY5Y [21] = test: Cytotoxicity against human SH-SY5Y cells assessed as effect on cell viability at 10 uM after 24 hrs by MTT assay; type: cell-based
Outline: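 SH-SY5Y viability was measured by MTT after exposure to compounds at 10 µM. Results are percent of vehicle control from three independent experiments.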

[22] = Metal chelating activity of the compound assessed as formation of zinc-compound complex at 50 uM after 30 mins by UV-vis spectrophotometric analysis; outline: as §6
[23] = Toxicity in amyloid beta (25 to 35 residues) induced C57BL/6J mouse model of Alzheimer's disease assessed as diarrhea at 30 mg/kg/day, ig administered for 26 consecutive days; type: organism-based; details: in vivo, po; outline: as §5
[24] = Hepatotoxicity in C57BL/6 mouse assessed as abnormal changes up to 2000 mg/kg, ig after 14 days by microscopic analysis; type: toxicity, organism-based; details: in vivo, po, 336 h; outline: as §1
[25] = Antioxidant activity assessed as trolox equivalent of AAPH-induced radical scavenging activity at 10 to 20 uM preincubated for 10 mins followed by AAPH addition measured every minute for 120 mins by ORAC fluorescein assay; type: functional
Outline: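 ORAC values are expressed as trolox equivalents, mean ± SD of three independent experiments.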

Mus musculus [26] = test: Cognition enhancement activity in amyloid beta (25 to 35 residues) induced C57BL/6J mouse model of Alzheimer's disease assessed as decrease in escape latancy at 30 mg/kg/day, ig administered for 26 consecutive days by Morris water maze test; type: functional, organism-based; outline: as §5
[27] = Acute Toxicity in C57BL/6 mouse up to 2000 mg/kg, ig measured every 14 days; type: organism-based; details: in vivo, po, 336 h; outline: as §1
[28] = Toxicity in amyloid beta (25 to 35 residues) induced C57BL/6J mouse model of Alzheimer's disease assessed as emesis at 30 mg/kg/day, ig administered for 26 consecutive days; type: organism-based; details: in vivo, po; outline: as §5
[29] = Metal chelating activity of the compound assessed as formation of cupric-compound complex at 50 uM after 30 mins by UV-vis spectrophotometric analysis; outline: as §6
in vitro [30] = details: Sprague-Dawley, rat, liver microsomes
[31] = Acute Toxicity in C57BL/6 mouse lung assessed as abnormal changes up to 2000 mg/kg, ig after 14 days by microscopic analysis; type: organism-based; details: in vivo, po, 336 h; outline: as §1
Mus musculus [32] = test: Cognition enhancement activity in amyloid beta (25 to 35 residues) induced C57BL/6J mouse model of Alzheimer's disease assessed as increase in number of virtual platform crossing at 30 mg/kg/day, ig administered for 26 consecutive days by Morris water maze test; type: functional, organism-based; outline: as §5
[33] = Metal chelating activity of the compound assessed as formation of ferrous-compound complex at 50 uM after 30 mins by UV-vis spectrophotometric analysis; outline: as §6
in vitro [34] = details: PAMPA
[35] = Toxicity in amyloid beta (25 to 35 residues) induced C57BL/6J mouse model of Alzheimer's disease assessed as loss of body weight at 30 mg/kg/day, ig administered for 26 consecutive days; type: organism-based; details: in vivo, po; outline: as §5
Mus musculus [36] = test: as §4, with “in” for “in C57BL/6J mouse model of”, “induced C57BL/6J mouse model of” for “induced”, “4” for “30”; type: ADME, organism-based; design: scale not given: the % may be the effect or the level left; details: in vivo, po; outline: as §3
Mus musculus [37] = test: Cognition enhancement activity in amyloid beta (25 to 35 residues) induced C57BL/6J mouse model of Alzheimer's disease assessed as increase in number of virtual platform crossing at 4 mg/kg/day, ig administered for 26 consecutive days by Morris water maze test; type: functional, organism-based; outline: as §5
Mus musculus [38] = test: as §2, with “4” for “30”; type: ADME, organism-based; design: scale not given: the % may be the effect or the level left; details: in vivo, po; outline: as §3
Mus musculus [39] = test: Cognition enhancement activity in amyloid beta (25 to 35 residues) induced C57BL/6J mouse model of Alzheimer's disease assessed as decrease in escape latancy at 4 mg/kg/day, ig administered for 26 consecutive days by Morris water maze test; type: functional, organism-based; outline: as §5
Mus musculus [40] = test: Cognition enhancement activity in amyloid beta (25 to 35 residues) induced C57BL/6J mouse model of Alzheimer's disease assessed as swimming speed at 4 mg/kg/day, ig administered for 26 consecutive days by Morris water maze test (reference value: 15.6 +/- 2.4 cm/sec); type: functional; outline: as §5
Mus musculus [41] = test: Cognition enhancement activity in amyloid beta (25 to 35 residues) induced C57BL/6J mouse model of Alzheimer's disease assessed as swimming path length in virtual platform at 4 mg/kg/day, ig administered for 26 consecutive days by Morris water maze test (10.2 +/- 3.2 cm); type: functional; outline: as §5
Mus musculus [42] = test: as §2, with “CA3” for “DG”, “4” for “30”, “80.2” for “55.8”, “8.6%)” for “7.2%)”; type: ADME, organism-based; design: scale not given: the % may be the effect or the level left; details: in vivo, po; outline: as §3
Mus musculus [43] = test: Cognition enhancement activity in amyloid beta (25 to 35 residues) induced C57BL/6J mouse model of Alzheimer's disease assessed as swimming time in effective region at 4 mg/kg/day, ig administered for 26 consecutive days by Morris water maze test (4.3 +/- 1.3 sec); type: functional; outline: as §5

3',5'-cyclic-AMP phosphodiesterase 4D, sequence (Q08499 whole entry, the tested form may be a part): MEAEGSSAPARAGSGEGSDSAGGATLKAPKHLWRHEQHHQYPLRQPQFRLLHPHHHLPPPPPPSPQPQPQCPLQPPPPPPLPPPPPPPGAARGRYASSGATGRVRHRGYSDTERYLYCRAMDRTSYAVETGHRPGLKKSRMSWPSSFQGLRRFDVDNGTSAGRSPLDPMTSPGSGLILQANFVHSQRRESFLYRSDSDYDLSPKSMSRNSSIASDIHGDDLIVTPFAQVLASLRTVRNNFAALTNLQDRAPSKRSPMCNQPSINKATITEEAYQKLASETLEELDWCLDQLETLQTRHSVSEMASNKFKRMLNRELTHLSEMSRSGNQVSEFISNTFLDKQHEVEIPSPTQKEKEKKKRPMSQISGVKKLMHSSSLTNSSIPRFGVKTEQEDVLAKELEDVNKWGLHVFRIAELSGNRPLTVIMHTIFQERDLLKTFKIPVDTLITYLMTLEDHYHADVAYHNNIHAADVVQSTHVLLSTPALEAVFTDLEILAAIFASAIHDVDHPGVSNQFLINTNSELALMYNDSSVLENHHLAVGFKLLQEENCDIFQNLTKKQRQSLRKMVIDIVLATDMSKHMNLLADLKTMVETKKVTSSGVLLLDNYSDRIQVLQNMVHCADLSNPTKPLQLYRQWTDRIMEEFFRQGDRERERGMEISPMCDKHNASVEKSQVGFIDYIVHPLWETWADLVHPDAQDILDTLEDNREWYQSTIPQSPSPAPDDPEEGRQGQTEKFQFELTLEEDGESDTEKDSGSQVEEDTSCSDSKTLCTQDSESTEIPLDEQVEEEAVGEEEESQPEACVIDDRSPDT

Structure (SMILES): Cl.O=C(Nc1ccc(O)c2ncccc12)c1ccc(OC(F)F)c(OCC2CC2)c1
- Activity [1]: Non-Toxic
- Activity (Mus musculus [2]): 18.7%
- Activity (Mus musculus [3]): 12.5%
- K [4]: 0.00767 min⁻¹
- Time (Mus musculus [5]): 6.8 s
- Activity [6]: Active
- Activity [7]: Active
- Activity [8]: Non-Toxic
- IC50 [9]: 399 nM
- Activity (Mus musculus [10]): 7.9%
- Activity [11]: Active
- Activity [12]: Non-Toxic
- Activity [13]: Non-Toxic
- Activity [14]: Non-Toxic
- Activity [15]: Non-Toxic
- Activity (Mus musculus [16]): 19 cm
- Activity (SH-SY5Y [17]): Dose-dependent effect
- Activity [18]: Non-Toxic
- Activity [19]: Non-Toxic
- Activity (Mus musculus [20]): 15 cm/s
- Activity (SH-SY5Y [21]): Non-Toxic
- Activity [22]: Active
- Activity [23]: Non-Toxic
- Activity [24]: Non-Toxic
- Activity [25]: 0.6 equiv
- Activity (Mus musculus [26]): Active
- Activity [27]: Non-Toxic
- Activity [28]: Non-Toxic
- Activity [29]: Active
- half-life (in vitro [30]): 1.5 h
- Activity [31]: Non-Toxic
- Activity (Mus musculus [32]): Active
- Activity [33]: Active
- Papp at 10 h, 100 ug/ml (in vitro [34]): 12.9 ×10⁻⁶ cm/s
- Activity [35]: Non-Toxic

- Papp at 10 h, 100 ug/ml (in vitro [34]): 9.22 ×10⁻⁶ cm/s
Structure (SMILES): O=C(Nc1c(Cl)cncc1Cl)c1ccc(OC(F)F)c(OCC2CC2)c1 [ROFLUMILAST]
- Activity (Mus musculus [36]): 16.5%
- Activity (Mus musculus [37]): Active
- Activity (Mus musculus [38]): 25.1%
- Activity (Mus musculus [39]): Active
- Activity [25]: 0.067 equiv
- Activity (Mus musculus [40]): 14.5 cm/s
- Activity (Mus musculus [41]): 16 cm
- Activity (Mus musculus [42]): 38.7%
- Time (Mus musculus [43]): 5.4 s
